Active and inactive are the calls of the source. No cut-off for these calls is given here.

The subject of data set [1] is Trypanosoma brucei brucei. Description: Antitrypanosomal activity against stage-1 bioluminescent Trypanosoma brucei brucei GVR35-VSL2 expressing red-shifted luciferase infected in BALB/c mouse assessed as reduction in parasite growth without relapse at 5 to 20 mg/kg, ip administered once daily for 4 days starting from 4 days post infection by luciferase based bioluminescence assay. Type of data set: functional, organism-based. As to conditions: dose 5-20 mg/kg, time 4.0 day. In a few lines:
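BALB/c mice infected with 30,000 bioluminescent bloodstream-form T. brucei; dosing i.p. or oral from 4 days post-infection, single or once daily for 4 days. Monitored by in vivo imaging after i.p. d-luciferin 150 mg kg⁻¹ under isoflurane, with total body flux from dorsal plus ventral images. Cure required negativity by both in vivo and ex vivo imaging.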

Data set [2] is described as follows: Apparent permeability across basolateral to apical side in MDCK-MDR1 cells at 10 uM measured for 60 mins by LC-MS/MS analysis. Conditions: dog, mdck-mdr1, 1 h, 10 µM. The format is ADME, cell-based, Canis lupus familiaris. In a few lines: (§1)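 MDCKII-hMDR1 monolayers on inserts, compound 10 μM (1% DMSO) in duplicate, 60 min at 37 °C, bidirectional, with and without elacridar 2 μM. Amprenavir as P-gp control, Lucifer yellow for monolayer integrity; compound quantified by LC–MS/MS.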

Data set [3] can be described thus: Toxicity in BALB/c mouse infected with bioluminescent Trypanosoma brucei brucei GVR35-VSL2 expressing red-shifted luciferase assessed as hunching in animal at 20 mg/kg, po administered once daily for 4 days. Type of data set: organism-based. Conditions: in vivo, 96 h, time 4 day. In a few lines:
(§2)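 Infected BALB/c mice (bioluminescent T. brucei, 30,000 parasites) dosed i.p. or orally once daily for 4 days starting day 4 post-infection; observed for piloerection, hunching, shaking, lack of activity and body weight change.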

Data set [4] is described as follows: Drug localization in endosome of Trypanosoma brucei bloodstream form at 10 ug/ml measured after 6 hrs in presence of bafilomycin Al by TbCatL antibody based immunofluorescence microscopy. Type of data set: ADME, subcellular. Conditions: dose 10 µg/ml. In a few lines:
(§3)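 Parasites exposed to compound 10 μg mL⁻¹ for 6 h, with or without BafA1 8 nM; fixed 4% PFA, permeabilized 0.1% Triton X-100, blocked 1% BSA, rabbit anti-TbCatL 1:200 overnight at 4 °C, then Alexa 488 anti-rabbit 2 μg mL⁻¹ 1 h at 37 °C; fluorescence microscopy.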

Data set [5] is described as follows: Drug localization in nucleus of Trypanosoma brucei bloodstream form at 10 ug/ml measured for 180 mins by fluorescence microscopy. The format is ADME, subcellular. As to conditions: 3 h, dose 10 µg/ml. In a few lines:
(§4)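 Bloodstream-form T. brucei incubated with compound 10 μg mL⁻¹ for 60 or 180 min or 24 h; fixed in 4% PFA, mounted with DAPI, imaged by fluorescence microscopy (ex 550/em 585 nm).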

In data set [6] the test system is Trypanosoma brucei. Description: Antitrypanosomal activity against blood stream form of Trypanosoma brucei 221a variant assessed as parasite growth inhibition at 0.15 to 4.8 nM preincubated for 24 hrs followed by subculturing with fresh medium with compounds and measured after 2 days by resazurin dye based fluorescence analysis. Conditions: dose 0.15-4.8 nM, time 3.0 day. Type of data set: functional, organism-based. In a few lines: (§5)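 Bloodstream-form T. brucei seeded in flasks at 10^5 mL^-1 with a range of compound concentrations. Every 24 h parasites were sub-cultured back to 10^5 mL^-1 in continued compound presence, through day 10. Growth reported as cumulative parasite number. In a washout arm, parasites were exposed for 3 days, moved to compound-free medium and followed for 12 days.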
A general note: Resazurin is reduced to fluorescent resorufin, in cell work by metabolically active cells.

The nature of data set [7]: Toxicity in BALB/c mouse infected with bioluminescent Trypanosoma brucei brucei GVR35-VSL2 expressing red-shifted luciferase assessed as shaking in animal at 0.25 to 20 mg/kg, ip administered once daily for 4 days. Type of data set: organism-based. Conditions: in vivo, 96 h, dose 0.25-20 mg/kg, time 4 day. In a few lines:
as §2

Data set [8] can be described thus: Toxicity in BALB/c mouse infected with bioluminescent Trypanosoma brucei brucei GVR35-VSL2 expressing red-shifted luciferase assessed as lack of activity in animal at 0.25 to 20 mg/kg, ip administered once daily for 4 days. The format is organism-based. As to conditions: in vivo, 96 h, dose 0.25-20 mg/kg, time 4 day. In a few lines: as §2
Data set [9] deals with Trypanosoma brucei. Description: Antitrypanosomal activity against blood stream form of Trypanosoma brucei 221a variant assessed as lethality at >=1.2 nM incubated for 3 days followed by replacement with fresh medium without compound and measured for 12 days by resazurin dye based fluorescence analysis relative to control. Type of data set: functional. As to conditions: time 3 day. In a few lines: as §5

Data set [10] is described as follows: Drug localization in lysosomes of Trypanosoma brucei bloodstream form at 10 ug/ml by fluorescence microscopy. The format is ADME, subcellular, Lysosome. As to conditions: TDE = time-dependent effect, time 1-24 hrs, dose 10 µg/ml. In a few lines:
as §4

Data set [11] can be described thus: Drug localization in lysosomes of Trypanosoma brucei bloodstream form at 10 ug/ml measured after 6 hrs by TbCatL antibody based immunofluorescence microscopy. The format is ADME, subcellular, Lysosome. Conditions: dose 10 µg/ml. In a few lines: as §3
Data set [12] in a line: Toxicity in BALB/c mouse infected with bioluminescent Trypanosoma brucei brucei GVR35-VSL2 expressing red-shifted luciferase assessed as shaking in animal at 20 mg/kg, po administered once daily for 4 days. The format is organism-based. Conditions: in vivo, 96 h, time 4 day. In a few lines:
as §2

For data set [13], the system named is Trypanosoma brucei. Description: Resistant development in Trypanosoma brucei harboring aqp null mutants assessed as fold reduction in sensitivity incubated for 48 hrs by resazurin dye based analysis relative to control. The format is functional. In a few lines:
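Tbaqp null mutant bloodstream lines tested in the 48 h resazurin microtiter assay: 2.5×10^4 parasites mL^-1 at 37 °C, then 16 h with resazurin and fluorescence read-out. EC50 found for each line in triplicate.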

A short description of data set [14]: Apparent permeability across apical to basolateral side in MDCK-MDR1 cells at 10 uM measured for 60 mins by LC-MS/MS analysis. Conditions: dog. Type of data set: ADME, cell-based, Canis lupus familiaris. In a few lines: as §1
Data set [15] in a line: Drug localization in kinetoplast of Trypanosoma brucei bloodstream form at 10 ug/ml measured for 180 mins by fluorescence microscopy. Conditions: 3 h, dose 10 µg/ml. The format is ADME, subcellular. In a few lines:
as §4

In data set [16] the test system is Trypanosoma brucei. Description: Antitrypanosomal activity against blood stream form of Trypanosoma brucei 221a variant assessed as parasite growth inhibition measured after 48 hrs by resazurin dye based fluorescence analysis. Type of data set: functional, organism-based. In a few lines:
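Bloodstream-form T. b. brucei 221a (MiTat1.2a) in modified Iscove's medium at 37 °C, started at 2.5×10^4 mL^-1 with a concentration range. After 48 h, resazurin was added for a further 16 h. Fluorescence read at ex 545/em 590 nm. EC50 and EC90 taken from three independent replicates.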

Broadly, the Papp A→B is the apparent permeability from the apical to the basolateral side of a cell layer. A word on the EC50: it is the concentration at which the effect is half-maximal. One may read the EC90 as the concentration at which the effect reaches the 90% level. For `CS(=O)(=O)O.CS(=O)(=O)O.N=C(N)c1ccc2nc(C3CCC(c4nc5ccc(C(=N)N)cc5s4)CC3)sc2c1` (configuration not stated), the outcome (in [1]; with Trypanosoma brucei [6]) was Active. The Papp in data set [2] is 0.4 10^-6 cm/s. For the same molecule, the Activity result in data set [3] is “Non-Toxic”; in [7], “Non-Toxic”; in data set [8] it was “Non-Toxic”; in the data set on Trypanosoma brucei [9], 100%; in data set [12] it was “Non-Toxic”. In addition, the Drug uptake result in [4] was “Not Active”; in data set [5], “Not Active”; in data set [10] it was “Tde”; in data set [11], “Active”; in [15] it was “Not Active”. Further, the “fold change (FC)” value in the data set with Trypanosoma brucei [13] was 1.3. For the same molecule, in data set [14], the Papp A→B at 1 h, 10 µM was less than 0.1 ×10⁻⁶ cm/s. Moreover, the EC50 with Trypanosoma brucei [16] (48 h) came out at 1 nM. For the same molecule, in the data set on Trypanosoma brucei [16] (time 48 hrs), the EC90 is 1 nM.

The values are drawn from ChEMBL document CHEMBL5365494, “Bis-6-amidino-benzothiazole Derivative that Cures Experimental Stage 1 African Trypanosomiasis with a Single Dose” (J Med Chem, 2023).
